High-throughput results (PubChem)
Rows were chosen to be rich in hits. Some 3.1% of all compounds tested hit in one or more screens of this group.
PP5 inh: PP5 phosphatase inhibitors, primary screen, biochemical, fluorescence; purified PP5c, OMFP substrate fluorescence; inhibition, % at 6.7 µM; 320,000 tested, 0.18% active; AID 1987, 2009;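 active means inhibition above the campaign's mean inhibition across all tested compounds plus 3 SD, cut at about 9.5% in these data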
Fh CTSL1 inh: Fasciola hepatica cathepsin L1 inhibitors, primary screen, counter-screen for PFM18AAP inhibitor project, biochemical, QFRET, fluorogenic peptide substrate; recombinant F. hepatica cathepsin L1, Z-Leu-Arg-MCA fluorescence; inhibition, % at 5.96 µM; 300,000 tested, 0.49% active; AID 1906, 2009;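 active means inhibition above the mean of all tested compounds plus 3 SD, set per screening campaign, cut at about 17% in these data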
HCV core dimer: inhibitors of HCV core protein dimerization, primary screen, biochemical, TR-FRET, high-throughput. TR-FRET GST/Flag-core106 dimerization, 1536-well. inhibition, % at 5 µM. 300,000 tested, 0.33% active;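 active means inhibition above the mean of all tested compounds plus 3 SD, set per screening campaign, cut at about 45% in these data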
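Test system: GST/Flag-tagged HCV core106 proteins; Medium: KF-containing HEPES buffer, pH 7.45, DTT, CHAPS, BSA; Times: compound-protein-antibody incubation 4 h at 22.5 °C; Detection: TR-FRET 671 and 617 nm emission; Benchmarks: wells lacking GST-core106 and wells with excess unlabelled core106.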
NadD inh: inhibitors of S. aureus NadD, primary screen, biochemical, colorimetric, uHTS. Nicotinate-nucleotide adenylyltransferase NadD (Staphylococcus aureus N315). 360,000 tested, 0.78% active. purified NadD enzyme, colorimetric absorbance read-out. inhibition, % at 20 µM; in the data active means inhibition above about 26%
Myeloid diff 2: induction of myeloid progenitor differentiation, primary screen, cell-based, flow cytometry, MLPCN library; calls only at 10 µM; 360,000 tested, 1% active; AID 624256, 2012; ER-HoxA9 myeloid progenitors, lysozyme-GFP differentiation;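 active means normalized GFP-positive differentiation at or above the plate's own cutoff, the solvent-only control mean plus 3 SD; inconclusive means no clear call, values can overlap the other calls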;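 further: cells exposed to compound for four days before flow analysis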
PP1 counter: PP1-alpha phosphatase inhibitors, primary screen, counter-screen for PP5 inhibitor project, biochemical, fluorescence, OMFP substrate, single point. 320,000 tested, 0.9% active. inhibition, % at 6.7 µM. purified PP1alpha;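 active means inhibition above the mean inhibition of all tested compounds plus 3 SD, computed separately for each screening campaign, cut at about 15% in these data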
Target sequence (P62136 whole entry, looked up): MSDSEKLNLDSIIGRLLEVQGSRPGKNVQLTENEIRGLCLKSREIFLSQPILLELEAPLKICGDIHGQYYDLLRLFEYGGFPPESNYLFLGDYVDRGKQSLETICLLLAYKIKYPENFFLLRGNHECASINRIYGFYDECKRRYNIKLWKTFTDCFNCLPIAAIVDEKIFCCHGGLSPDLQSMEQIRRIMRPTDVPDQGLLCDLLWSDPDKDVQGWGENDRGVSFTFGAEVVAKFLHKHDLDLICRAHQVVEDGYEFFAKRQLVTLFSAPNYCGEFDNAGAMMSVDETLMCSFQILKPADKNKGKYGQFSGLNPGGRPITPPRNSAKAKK
Large screens that a line does not name were inactive.

C#CCOc1c(Cl)cc(/C=N/NC(N)=S)cc1OCC	Fh CTSL1 inh 80
N/C(=N/OC(=O)c1ccc(Cl)cc1)c1ncc([N+](=O)[O-])s1	Myeloid diff 2 active
CCCOc1ccccc1/C=C(\C#N)C(=O)Nc1cccc(C)n1	Myeloid diff 2 active
CCN(CC)c1ncnc2c1ncn2[C@H]1CN(Cc2ccc(Cl)cc2)C[C@@H](CO)O1	none (no result: PP5 inh, Fh CTSL1 inh, HCV core dimer, PP1 counter)
COC(=O)c1ccc(NC(=O)Nc2ccccc2F)cc1	none
Cc1nc(S(=O)(=O)Cc2ccccc2Cl)nc2c1CCC2	none
COCCCNC(=O)Cn1nnc(-c2ccc(NC(=O)c3cccnc3)cc2)n1	none (no result: NadD inh, Myeloid diff 2)
Cc1cccc(NC(=O)c2cc(NC(=O)C3CCCCC3C(=O)O)ccc2Cl)n1 (stereo not given)	none
Clc1ccc(Nc2nc(NCCN3CCOCC3)nc(N3CCOCC3)n2)cc1	Fh CTSL1 inh 18
COc1cccc(CN(C)C(=O)CCNC(=O)c2ccco2)c1	none (no result: Fh CTSL1 inh, HCV core dimer)
COc1cc(/C=C2/CCC/C(=C\c3cc(O)c(OC)c(Cl)c3)C2=O)cc(Cl)c1O	HCV core dimer 50, NadD inh 50 (no result: Myeloid diff 2)
CCCC1=[N+](CC(C)=O)CCn2c(C)ccc21	none
Cc1ccc(C)n1NC(=O)c1ccccc1	none
COc1ccc(-c2nc(CS(=O)CC(=O)NC3CCCC(C)C3C)c(C)o2)cc1OC (stereo not given)	Myeloid diff 2 active
CC(C)CC(=O)Nc1cc2c3c(c1)CCN3C(=O)CC2	Myeloid diff 2 active
O=C(NNC(=S)NCCc1ccccc1)c1ccc(Br)s1	Fh CTSL1 inh 18.2
O=C(Nc1ccc(Cl)c(-c2nc3ccccc3[nH]2)c1)c1ccc2c(c1)OCO2	Myeloid diff 2 active
Cc1sc(NC(=O)CCl)c(C(=O)c2ccccc2)c1C	Fh CTSL1 inh 53.1
Cc1ccc(-c2nnn(CC(=O)Nc3ccc4nn(-c5ccccc5)nc4c3)n2)o1	NadD inh 34.1
CC1=C(C(=O)Nc2ccccc2C(=O)N2CCC(C)CC2)SCCO1	none
C[C@@H]1CN([C@H](C)CO)C(=O)CCCn2nncc2CO[C@H]1CN(C)S(C)(=O)=O	none (no result: PP5 inh, Fh CTSL1 inh, HCV core dimer, PP1 counter)
O=C(NCCN1CCOCC1)c1ccc2c(c1)N(Cc1ccccc1F)C(=O)c1ccccc1S2	Myeloid diff 2 active
CCN(CC)c1ncnc2c1ncn2[C@H]1CN(Cc2ccc(F)cc2)C[C@@H](CO)O1	none (no result: PP5 inh, Fh CTSL1 inh, HCV core dimer, PP1 counter)
N#C/C=C1/NC(=O)c2ccccc2S1	Myeloid diff 2 active
N#C/C(=C/c1ccc(N2CCCCCC2)o1)c1cccc(F)c1	none
CC(C)(C)C(=O)NC(=S)NNC(=O)c1ccc(-c2ccccc2)cc1	Myeloid diff 2 active
Cn1cccc1/C=C1\CC(C(C)(C)C)C/C(=C\c2cccn2C)C1=O (stereo not given)	Myeloid diff 2 active
CS(=O)(=O)N1N=C(c2cccs2)CC1c1ccccc1O (stereo not given)	none
CC1CCC(NC(=O)C2CCN(S(=O)(=O)c3ccc4nc5c(c(C(=O)O)c4c3)CC(C)CC5)CC2)CC1 (stereo not given)	Fh CTSL1 inh 19
O=C(CSc1nnc(NC(=O)C2CC(=O)N(c3ccc(F)cc3)C2)s1)NCc1ccco1 (stereo not given)	none
COc1cc(/C=C/c2ccc3cccc(O)c3n2)cc(Br)c1OC	Myeloid diff 2 inconclusive, PP1 counter 15
COCCN(CCOC)S(=O)(=O)c1ccc(C(=O)Nc2nnc(C)o2)cc1	none
COc1cc(C(=O)COC(=O)CNC(=O)C2CCCCC2)cc(OC)c1OC	Fh CTSL1 inh 36
Cc1ccc(Nc2cc(C)nn2-c2nc(C)cc(C)n2)cc1	none
CC(C)(C)c1ccc(OCCC(=O)Nc2cccc(S(=O)(=O)NC3=NCCCCC3)c2)cc1	none (no result: PP5 inh, Fh CTSL1 inh, HCV core dimer, PP1 counter)
Cc1noc(C)c1NC(=O)N(C)C[C@@H]1Oc2c(NC(=O)NC(C)C)cccc2C(=O)N([C@@H](C)CO)C[C@@H]1C	none (no result: PP5 inh, Fh CTSL1 inh, HCV core dimer, PP1 counter)
CCOC(=O)c1c(Nc2ccc(Cl)cc2)sc(/C=C2\C=Nc3ccccc32)c1O	NadD inh 32.7
Cn1c(C(=O)N2CCCC(C(=O)NCCCSC3CCCCC3)C2)cc2sccc21 (stereo not given)	none
Clc1cccc(Nc2nc(-c3ccncc3)cs2)c1	PP1 counter 17
CCOC(=O)/C=C/C(=O)NNC(=O)c1ccccc1Cl	Fh CTSL1 inh 46
O=C(c1ccccc1)c1nc2ccccc2n(CCCn2c(=O)c(C(=O)c3ccccc3)nc3ccccc32)c1=O	Myeloid diff 2 active
CC1C(=O)N(Cc2cn(CCC3OCCO3)nn2)CCS(=O)(=O)N1Cc1ccc(-c2ccc(F)nc2)cc1 (stereo not given)	none (no result: PP5 inh, Fh CTSL1 inh, HCV core dimer, PP1 counter)
COc1ccc(C(=O)Nc2ccccc2C(=O)Nc2ccncc2)cc1	none
COc1ccc(/C=C/c2ccc3cccc(O)c3n2)cc1Br	PP1 counter 17
O=C(c1ccc2c(=O)n3c(nc2c1)CCC3)N1CCN(S(=O)(=O)c2cccc(F)c2)CC1	none
Nc1ccccc1C(=O)NCC1(c2ccccc2)CCCC1	Fh CTSL1 inh 18 (no result: Myeloid diff 2)
CCCCCCCC(=O)NC1=NC(=O)C(C)(C)S1	none
COc1cc(CN2CCc3c([nH]c4ccccc34)C2)cc(OC)c1	Myeloid diff 2 active
COc1cccc(CCC(=O)O)c1OC	Fh CTSL1 inh 19
Cc1nc(C)c(C(=O)OCC(=O)N(C)c2ccccc2)s1	none (no result: PP5 inh, Fh CTSL1 inh, HCV core dimer, PP1 counter)
N#Cc1cc(C(=O)c2cc(F)ccc2O)cn(-c2nccs2)c1=O	HCV core dimer 48, Myeloid diff 2 active
CCO[C@@H]1OC(C(=O)NCc2ccccc2)=C[C@H](C2CCCCC2)[C@H]1CCCO	Myeloid diff 2 active
COc1ccccc1C(=O)Nc1nc2cc3c(cc2s1)OCCO3	Myeloid diff 2 active
CC(=NCCCn1ccnc1)c1c(-c2ccccc2)[nH]n(-c2nc3ccccc3s2)c1=O	PP1 counter 17
CCCOc1ccc(C(=O)NNC(=S)NC(=O)c2ccccc2)cc1	none
